# Screens from PubChem BioAssay.
# Only some compounds are listed: those with a hit (about 1.6% of all), similar ones and a draw of the others.
# p-CIP stab down: p/CIP-EGFP fusion destabilizers, primary screen, fluorescence, F442A cells | decrease of EGFP signal, % at 10 µM | Q05BA5 | 16 h | hit rate 0.01% among 290,000;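 active = EGFP signal decrease of at least 30% at 10 µM or well 3 SD below plate mean, unless failing retest; inactive = the rest, including hits failing retest or dose response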
# SKN-1 block: suppressors of acrylamide-induced Pgst-4::GFP reporter in worms, primary screen, SKN-1 inhibitor project, whole organism, uHTS, GFP/RFP fluorescence ratio, strain VP596 | C. elegans VP596 Pgst-4::GFP/RFP ratio, 24 h | inhibition, % at 21.8 µM | hit rate 0.49% among 360,000;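 active = interference check ratio from 0.5 to 1.5 plus GFP to RFP signal ratio inhibition reaching or exceeding a fixed threshold, cut at about 30% in these data, passing the limit was not always enough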
# MT1-MMP act inh: blockers of MT1-MMP proenzyme processing, primary screen, HT1080 RFP-PRO-GFP cells, GFP/RFP fluorescence; Matrix metalloproteinase-14 (Homo sapiens), P50281; GFP/RFP ratio fluorescence, overnight; percent of plate control window, DMSO zero; GFP/RFP ratio change, % at 20 µM; hit rate 0.061% among 360,000; AID 651647, 2012;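 active = GFP/RFP ratio change of at least 30% with cell ATP level not reduced by more than half and red fluorescence within 50% of control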
#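 Compound: 20 µM single dose, 1% DMSO / System: HT1080 RFP-PRO-GFP cells / Controls: DMSO and RFP-L50D-GFP cell wells / Read-out basis: GFP/RFP fluorescence ratio / Schedule: overnight compound exposure at 37 °C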
# MsrA act: bovine MsrA enzyme activators, primary screen, biochemical, absorbance, HTS; activation, % at 10.6 µM; purified bovine MsrA, absorbance read-out; Methionine sulfoxide reductase A (Bos taurus); hit rate 0.3% among 360,000; in the data active = activation above about 7.5%;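 also: 0% = vehicle and 100% = reference activator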
# MsrA inhibitor: bovine MsrA enzyme inhibitors, primary screen, biochemical, absorbance, HTS | Methionine sulfoxide reductase A (Bos taurus) | purified bovine MsrA, absorbance read-out | inhibition, % at 15.5 µM | hit rate 0.75% among 360,000;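 also: 0% = vehicle wells with enzyme and 100% = reference inhibitor wells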
# MsrA conf: bovine MsrA inhibitors, retest, confirmation, biochemical, absorbance, HTS; hit rate 41% among 2,300; purified bovine MsrA, absorbance read-out; AID 651822, 2012; shares compounds with MsrA inhibitor; inhibition, % at 15.5 µM;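 also: coupled to thioredoxin reductase with NADPH and selenocystamine and DMSO as substrate; 0% = vehicle only and 100% = full effect of reference inhibitor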
# * = called active by the depositor; . = no result shown. Rule as the data show it, unless noted: active = inhibition above about 4.5%; inactive = the rest.
SMILES,p-CIP stab down,SKN-1 block,MT1-MMP act inh,MsrA act,MsrA inhibitor,MsrA conf
O=C(CNC(=O)c1ccccc1)NCC(=O)OCC(=O)c1ccc(F)cc1,-14,15,4,-4,-2,.
CC1(C)CC(N2CCN(Cc3ccccc3)CC2)=CC(=[N+]2CCCCC2)C1,-24,-6,-3,-12,4,.
CCN(Cc1ccccc1)c1ccc(/C=N/NS(=O)(=O)c2ccc(C)c([N+](=O)[O-])c2)cc1,4,-11,-1,-13,4.8*,2
O=C(Cc1ccccc1)N1O[C@H]2C=C[C@@H]1C2,.,.,.,.,0,.
COc1ccc(N2CCN(C(=O)C(=O)c3c(C)[nH]c4ccccc34)CC2)cc1,-3,6,3,-2,1,.
CC(C)CN1CCC(CN2C(=S)NC[C@@H]2Cc2ccccc2)CC1,.,.,.,.,-1,.
N#Cc1c2ccccc2nc2ccccc12,-10,10,2,-3,7.0*,5.0*
Cc1c(C(=O)N/N=C/c2ccc(O)cc2)sc(=S)n1C,1,1,-2,-6,5.8*,4.8*
COCCNC(=O)C1=NOC(Cn2cc(C#N)c(=O)n(C)c2=O)C1 (stereo not drawn),6,7,1,-10,0,.
CC(C)CNC(=O)c1coc(=O)c(Br)c1,-12,18,10,-6,5.7*,6.1*
CCOc1ccc(N2CSC(=S)N(c3ccc(OCC)cc3)C2)cc1,-27,5,2,-2,0,.
O=C(N/N=C\c1ccc[nH]1)c1cncc(Br)c1,-6,10,-8,-1,5.1*,4.6*
COc1cccc2cc3c(=O)oc4ccccc4c3nc12,2,10,1,-4,19*,13*
COC(=O)C(NC(=O)c1ccccc1)=C1C=C(C)OC(C)=C1,-16,-5,-1,0,5.3*,4
COC(=O)[C@]12C[C@H](CC(=O)NCCC(C)C)C(=O)N(Cc3ccc4c(c3)OCO4)C1=C[C@H](COCc1ccccc1)O[C@@H]2C,.,.,.,.,0,.
Nc1ccc2nc(-c3cc(Cl)c(N)c(Cl)c3)[nH]c2c1,-17,-15,16,-11,4.8*,5.6*
O=S(=O)(O)Sc1ccccc1,.,-13,-3,-8,8.5*,2
COc1cccc(CNC(=O)[C@H]2CCCN2C(=O)[C@H]2CCCN2C(=O)c2cccc(OC)c2)c1,.,.,.,.,0,.
Cc1c(/C=N/Nc2ccc(F)cc2)c(O)n(C)c(=O)c1C#N,-4,-4,11,-15,6.4*,6.7*
Cc1ccnc(N=Cc2nc(-c3ccccc3Br)oc2O)c1,9,-2,0,-5,6.5*,1
CCCCc1c(-c2ccccc2OC)ncn1Cc1cccc(F)c1F,.,.,.,.,0,.
CCCC#C/C(CCC)=C1\c2ccccc2C(=O)N1c1ccccc1,.,.,.,.,0,.
C(=N\N=C\c1cccs1)/c1cccs1,-7,74*,-6,-1,5.1*,4.7*
O=C(N/N=C/c1ccco1)/C(=C/c1cccc([N+](=O)[O-])c1)NC(=O)c1ccccc1,-8,6,1,-3,5.4*,4
Cc1cccn2c(=O)nc(SCC(=O)N3CC(C)OC(C)C3)nc12 (stereo not drawn),.,1,0,-5,5.5*,2
C[C@@H]1ON(C)[C@H]2C[C@H]3c4[nH]c5cccc(-c6ccc7c(c6)OCO7)c5c4CCN3C(=O)[C@@H]12,.,.,.,.,0,.
O=C(NCCc1csc(-c2ccccc2)n1)c1c(F)cccc1F,-11,-14,3,-1,1,.
CCCCCCC(=O)NC1CCCCN(C)C1=O (stereo not drawn),.,.,.,.,0,.
